From ChEMBL document CHEMBL3808334, “Synthesis and in vitro evaluation of novel triazine analogues as anticancer agents and their interaction studies with bovine serum albumin” (Eur J Med Chem, 2016)

Legend:
Format in all cases: functional
U-251 [1] = assay: Growth inhibition of human U251 cells assessed as cell growth at 10^-8 M incubated for 48 hrs by sulforhodamine B assay; details: U-251, 48 h, read-out: Activity
CCRF-CEM = assay: Growth inhibition of human CCRF-CEM cells assessed as cell growth at 10^-5 M incubated for 48 hrs by sulforhodamine B assay; details: read-out: Activity
Outline: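 Leukemia line in the five-dose format: five concentrations from 10-fold or ½-log serial dilutions. Plated at 5,000–40,000 cells per well, preincubated 24 h, then compound added for 48 h at 37 °C, 5% CO₂. Sulforhodamine B absorbance read at 515 nm. Growth is computed against time-zero (Tz) and control (C) readings; GI₅₀ is where [(Ti−Tz)/(C−Tz)]×100 = 50.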

[2] = Growth inhibition of human COLO205 cells incubated for 48 hrs by sulforhodamine B assay; details: COLO 205, 48 h
Outline: (§1)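 Cells seeded at 5,000–40,000/well according to doubling time and preincubated 24 h at 37 °C, 5% CO2. Time-zero plates were TCA-fixed. DMSO concentrate was diluted in medium with 50 µg/ml gentamicin to give five concentrations (10-fold or ½ log steps), then exposed 48 h. Cells were TCA-fixed, stained with 0.4% SRB and read at 515 nm. Percent growth was taken against time-zero and control; GI50, TGI and LC50 derived.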

[3] = Growth inhibition of human SW620 cells assessed as cell growth at 10^-5 M incubated for 48 hrs by sulforhodamine B assay; details: SW-620, 48 h, read-out: Activity
SR [4] = assay: Growth inhibition of human SR cells assessed as cell growth at 10^-6 M incubated for 48 hrs by sulforhodamine B assay; details: read-out: Activity
MDA-MB-231 = assay: Growth inhibition of human MDA-MB-231 cells assessed as cell growth at 10^-5 M incubated for 48 hrs by sulforhodamine B assay; details: MDA-MB-231, 48 h, read-out: Activity
NCI-H460 = assay: Growth inhibition of human NCI-H460 cells assessed as cell growth at 10^-8 M incubated for 48 hrs by sulforhodamine B assay; details: NCI-H460, 48 h, read-out: Activity
NCI-H522 = assay: Growth inhibition of human NCI-H522 cells assessed as cell growth at 10^-4 M incubated for 48 hrs by sulforhodamine B assay; details: NCI-H522, 48 h, read-out: Activity
A498 = assay: Growth inhibition of human A498 cells incubated for 48 hrs by sulforhodamine B assay; details: A498, 48 h
Outline: (§2)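 Five-dose assay: five concentrations from 10-fold or ½-log serial dilutions. Cells are plated at 5,000–40,000 per well according to doubling time, grown 24 h, then exposed 48 h at 37 °C, 5% CO₂. Fixed with cold 50% TCA (final addition) for 60 min at 4 °C and stained with 0.4% SRB in 1% acetic acid. Bound dye is solubilized in 10 mM Tris base and read at 515 nm. GI₅₀ is where [(Ti−Tz)/(C−Tz)]×100 = 50, with a time-zero plate as Tz.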

[5] = Growth inhibition of human Caki1 cells assessed as cell growth at 10^-8 M incubated for 48 hrs by sulforhodamine B assay; details: CAKI-1, 48 h, read-out: Activity; outline: as §1
[6] = Growth inhibition of human RXF393 cells assessed as cell growth at 10^-5 M incubated for 48 hrs by sulforhodamine B assay; details: RXF 393, 48 h, read-out: Activity
[7] = Growth inhibition of human OVCAR4 cells assessed as cell growth at 10^-7 M incubated for 48 hrs by sulforhodamine B assay; details: OVCAR-4, 48 h, read-out: Activity
SR [8] = assay: Growth inhibition of human SR cells assessed as cell growth at 10^-7 M incubated for 48 hrs by sulforhodamine B assay; details: read-out: Activity
[9] = Growth inhibition of human SKOV3 cells assessed as cell growth at 10^-8 M incubated for 48 hrs by sulforhodamine B assay; details: SK-OV-3, 48 h, read-out: Activity
U-251 [10] = assay: Growth inhibition of human U251 cells assessed as cell growth at 10^-5 M incubated for 48 hrs by sulforhodamine B assay; details: U-251, 48 h, read-out: Activity
A549 = assay: Growth inhibition of human A549/ATCC cells assessed as cell growth at 10^-5 M incubated for 48 hrs by sulforhodamine B assay; details: A549, 48 h, read-out: Activity; outline: as §2
[11] = Growth inhibition of human SF268 cells assessed as cell growth at 10 uM incubated for 48 hrs by sulforhodamine B assay; details: SF-268, 48 h, read-out: Activity
ACHN = assay: Growth inhibition of human ACHN cells incubated for 48 hrs by sulforhodamine B assay; outline: as §2
[12] = Growth inhibition of human RXF393 cells incubated for 48 hrs by sulforhodamine B assay; details: RXF 393, 48 h
Outline: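 Cells were plated at 5,000–40,000 per well according to doubling time and preincubated 24 h at 37 °C in 5% CO2; time-zero plates were then TCA-fixed. Five concentrations (10-fold or ½-log dilutions, DMSO stock) were incubated 48 h. Cells were TCA-fixed, stained with 0.4% SRB and read at 515 nm. GI50 was taken where [(Ti−Tz)/(C−Tz)]×100 = 50.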

MDA-MB-435 [13] = assay: Growth inhibition of human MDA-MB-435 cells assessed as cell growth at 10 uM incubated for 48 hrs by sulforhodamine B assay; details: MDA-MB-435, 48 h, read-out: Activity
[14] = Growth inhibition of human OVCAR8 cells assessed as cell growth at 10^-5 M incubated for 48 hrs by sulforhodamine B assay; details: OVCAR-8, 48 h, read-out: Activity
NCI-H322M = assay: Growth inhibition of human NCI-H322M cells assessed as cell growth at 10^-6 M incubated for 48 hrs by sulforhodamine B assay; details: read-out: Activity
MDA-MB-435 [15] = assay: Growth inhibition of human MDA-MB-435 cells assessed as cell growth at 10^-7 M incubated for 48 hrs by sulforhodamine B assay; details: MDA-MB-435, 48 h, read-out: Activity
SK-MEL-2 = assay: Growth inhibition of human SK-MEL-2 cells assessed as cell growth at 10^-6 M incubated for 48 hrs by sulforhodamine B assay; details: SK-MEL-2, 48 h, read-out: Activity
M14 = assay: Growth inhibition of human M14 cells assessed as cell growth at 10^-7 M incubated for 48 hrs by sulforhodamine B assay; details: M14, 48 h, read-out: Activity
[16] = read-out: LC50 (the source's name)
[17] = read-out: pLC50 (the source's name) (converted)

## c1ccc(-c2nc(Nc3ccc(-c4nc5ccccc5[nH]4)cc3)nc(N3CCOCC3)n2)cc1
U-251 [1]
  growth at 0.01 µM: 105%
CCRF-CEM
  growth at 10 µM: -33%
[2]; read-out: GI50
  GI50: 1.41 µM
[2]; read-out: LC50
  LC50: 6.92 µM
[2]; read-out: TGI
  TGI: 3.13 µM
[2]; read-out: pGI50 (converted)
  GI50: 1.41 µM
[2]; read-out: pLC50 (converted)
  LC50: 6.92 µM
[2]; read-out: pTGI (converted)
  TGI: 3.16 µM
[3]
  growth at 10 µM: -77%
SR [4]
  growth at 1 µM: -20%
MDA-MB-231
  growth at 10 µM: -53%
NCI-H460
  growth at 0.01 µM: 103%
NCI-H522
  growth at 100 µM: -74%
A498; read-out: GI50
  GI50: 1.09 µM
A498; [16]
  CC50: 6.31 µM
A498; read-out: TGI
  TGI: 2.62 µM
A498; read-out: pGI50 (converted)
  GI50: 1.1 µM
A498; [17]
  CC50: 6.31 µM
A498; read-out: pTGI (converted)
  TGI: 2.63 µM
[5]
  growth at 0.01 µM: 91%
[6]
  growth at 10 µM: -63%
[7]
  growth at 0.1 µM: 103%
SR [8]
  growth at 0.1 µM: 58%
[9]
  growth at 0.01 µM: 95%
U-251 [10]
  growth at 10 µM: -85%
A549
  growth at 10 µM: -63%
[11]
  growth at 10 µM: -43.4%
ACHN; read-out: GI50
  GI50: 1.25 µM
ACHN; [16]
  CC50: 6.04 µM
ACHN; read-out: TGI
  TGI: 2.74 µM
ACHN; read-out: pGI50 (converted)
  GI50: 1.26 µM
ACHN; [17]
  CC50: 6.03 µM
ACHN; read-out: pTGI (converted)
  TGI: 2.75 µM
[12]; read-out: GI50
  GI50: 0.501 µM
[12]; [16]
  CC50: 7.24 µM
[12]; read-out: TGI
  TGI: 2.12 µM
[12]; read-out: pGI50 (converted)
  GI50: 0.501 µM
[12]; [17]
  CC50: 7.24 µM
[12]; read-out: pTGI (converted)
  TGI: 2.14 µM
MDA-MB-435 [13]
  growth at 10 µM: -81.1%
[14]
  growth at 10 µM: -78%
NCI-H322M
  growth at 1 µM: 86%
MDA-MB-435 [15]
  growth at 0.1 µM: 101%
SK-MEL-2
  growth at 1 µM: 106%
M14
  growth at 0.1 µM: 103%

## Clc1ccc(-c2nc(Nc3ccc(-c4nc5ccccc5[nH]4)cc3)nc(N3CCOCC3)n2)cc1
U-251 [1]
  growth at 0.01 µM: 99%
CCRF-CEM
  growth at 10 µM: -63%
[2]; read-out: GI50
  GI50: 0.305 µM
[2]; read-out: TGI
  TGI: 1.07 µM
[2]; read-out: pGI50 (converted)
  GI50: 0.302 µM
[2]; read-out: pTGI (converted)
  TGI: 1.07 µM
[3]
  growth at 10 µM: -79%
SR [4]
  growth at 1 µM: -19%
MDA-MB-231
  growth at 10 µM: -76%
NCI-H460
  growth at 0.01 µM: 101%
NCI-H522
  growth at 100 µM: -41%
A498; read-out: GI50
  GI50: 1.69 µM
A498; read-out: TGI
  TGI: 3.29 µM
A498; read-out: pGI50 (converted)
  GI50: 1.7 µM
A498; read-out: pTGI (converted)
  TGI: 3.31 µM
[5]
  growth at 0.01 µM: 89%
[6]
  growth at 10 µM: -79%
[7]
  growth at 0.1 µM: 98%
SR [8]
  growth at 0.1 µM: -5%
[9]
  growth at 0.01 µM: 101%
U-251 [10]
  growth at 10 µM: -92%
A549
  growth at 10 µM: -81%
[11]
  growth at 10 µM: -82.7%
ACHN; read-out: GI50
  GI50: 1.05 µM
ACHN; read-out: TGI
  TGI: 2.38 µM
ACHN; read-out: pGI50 (converted)
  GI50: 1.05 µM
ACHN; read-out: pTGI (converted)
  TGI: 2.4 µM
[12]; read-out: GI50
  GI50: 0.222 µM
[12]; read-out: TGI
  TGI: 0.45 µM
[12]; read-out: pGI50 (converted)
  GI50: 0.224 µM
[12]; read-out: pTGI (converted)
  TGI: 0.447 µM
MDA-MB-435 [13]
  growth at 10 µM: -86.1%
[14]
  growth at 10 µM: -79%
NCI-H322M
  growth at 1 µM: 2%
MDA-MB-435 [15]
  growth at 0.1 µM: 98%
SK-MEL-2
  growth at 1 µM: 97%
M14
  growth at 0.1 µM: 93%
